In ChEMBL document CHEMBL1145351, “Squalene-derived flexible linkers for bioactive peptides” (Bioorg Med Chem Lett, 2007):
Active and inactive are the calls of the source. No cut-off for these calls is given here.

Molecular target: T1, Melanocortin receptor 4 (Homo sapiens, UniProt P32245)
Assay: Displacement of Eu-NDP-alpha-MSH from human melanocortin 4 receptor expressed in HEK293 cells
Format: cell-based
Summary of the method: (§1)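 HEK293 cells overexpressing hMC4R, plated at 12,000 cells/well and grown 3 days. Incubated 40 min at 37 °C, washed 4 times in Tris-HCl/BSA/NaCl, then enhancement solution added for 30 min at 37 °C before time-resolved Eu read-out. IC50 averaged over n independent experiments, each in quadruplicate.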

T1 sequence (P32245 whole entry): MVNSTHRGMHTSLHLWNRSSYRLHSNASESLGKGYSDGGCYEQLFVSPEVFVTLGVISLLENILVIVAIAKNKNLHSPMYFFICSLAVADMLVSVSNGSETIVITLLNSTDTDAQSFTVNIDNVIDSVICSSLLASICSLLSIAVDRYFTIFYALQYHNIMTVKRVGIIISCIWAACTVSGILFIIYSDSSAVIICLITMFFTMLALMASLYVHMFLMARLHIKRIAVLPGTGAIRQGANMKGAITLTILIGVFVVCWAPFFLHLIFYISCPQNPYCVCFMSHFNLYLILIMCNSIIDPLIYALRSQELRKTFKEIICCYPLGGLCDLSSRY

`C#CCCCC(=O)N[C@@H](Cc1cnc[nH]1)C(=O)N[C@H](Cc1ccccc1)C(=O)N[C@@H](CCCNC(=N)N)C(=O)N[C@@H](Cc1c[nH]c2ccccc12)C(N)=O` was tested. Which IC50 did it give?
Its IC50 is 900 nM.

For `N=C(N)NCCC[C@H](NC(=O)C(Cc1ccccc1)NC(=O)[C@@H](N)Cc1cnc[nH]1)C(=O)N[C@@H](Cc1c[nH]c2ccccc12)C(=O)O` (stereo in doubt), which IC50 is on record?
Its IC50 is 1100 nM.

How did the IC50 turn out when `CC(C)C(O)CCC(C)C(O)CCC(C)C(O)CCC(OCCCCCCn1cc(CCCC(=O)N[C@@H](Cc2cnc[nH]2)C(=O)N[C@H](Cc2ccccc2)C(=O)N[C@@H](CCCN=C(N)N)C(=O)N[C@@H](Cc2c[nH]c3ccccc23)C(N)=O)nn1)C(C)CCC(O)C(C)CCC(O)C(C)C` (some centres not stated) was run?
The IC50 was 3300 nM.

How did the IC50 turn out when `CC(C)C(O)CCC(C)C(O)CCC(C)C(CCC(O)C(C)CCC(O)C(C)CCC(OCCCCCCn1cc(CCCC(=O)N[C@@H](Cc2cnc[nH]2)C(=O)N[C@@H](Cc2ccccc2)C(=O)N[C@@H](CCCNC(=N)N)C(=O)N[C@@H](Cc2c[nH]c3ccccc23)C(N)=O)nn1)C(C)C)OCCCCCCn1cc(CCCC(=O)N[C@@H](Cc2cnc[nH]2)C(=O)N[C@@H](Cc2ccccc2)C(=O)NC(CCCNC(=N)N)C(=O)N[C@@H](Cc2c[nH]c3ccccc23)C(N)=O)nn1` (single isomer, unassigned) was run?
The IC50 was 400 nM.

Molecular target: T1, Melanocortin receptor 4
Assay: Displacement of Eu-NDP-alpha-MSH from human melanocortin 4 receptor expressed in HEK293 cells at 1 pM to 10 uM
Format: cell-based
Summary of the method: as §1

`C#CCCCC(=O)N[C@@H](CO)C(N)=O` was tested. Which Activity did it give?
The Activity was “inactive”.

For `CC(C)C(O)CCC(C)C(O)CCC(C)C(O)CCC(OCCCCCCn1cc(CCCC(=O)N[C@@H](CO)C(N)=O)nn1)C(C)CCC(O)C(C)CCC(O)C(C)C` (some centres not stated), which Activity is on record?
Its Activity is “inactive”.

For `CC(C)C(O)CCC(C)C(O)CCC(C)C(CCC(O)C(C)CCC(O)C(C)CCC(OCCCCCCn1cc(CCCC(=O)N[C@@H](CO)C(N)=O)nn1)C(C)C)OCCCCCCn1cc(CCCC(=O)N[C@@H](CO)C(N)=O)nn1` (some centres not stated), which Activity is on record?
Its Activity is “inactive”.
